Measurements taken from ChEMBL document CHEMBL1129935, “Chromophore-modified bis-naphthalimides: synthesis and antitumor activity of bis-dibenz[de,h]isoquinoline-1,3-diones” (J Med Chem, 1997).
pIC50: −log10 of the molar value.

What was measured:
HT-29 = test: In vitro cytotoxicity against HT-29 (human colon adenocarcinoma) cell line.; format: functional, cell-based
Summary of the method: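 Human colon carcinoma HT-29 cells, 3000/well in DMEM with 10% FBS, attached 24 h. Free bases dissolved in DMSO, final DMSO <1%, added as 1:4 serial dilutions. Exposure 72 h at 37 °C, 5% CO2. MTT added for 4 h, formazan solubilized overnight in 25% SDS (pH 2), absorbance read at 550 nm. IC50 taken as concentration giving 50% of control growth.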

Mus musculus [1] = test: Median survival time of Compound on C57B1/6 mice which was implanted intraperitoneally with M5076 murine sarcoma cells at the dose of 1.8 mg/kg (dose administered intraperitoneally on days 1, 5 and 9).; format: functional; conditions: route intraperitoneal
Summary of the method: (§1)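 M5076 murine sarcoma cells (10^6) implanted ip in C57Bl/6 mice. Agent given as its dimethanesulfonate salt dissolved in water. Median survival time (MST) recorded for treated and concurrent control groups. Activity expressed as %T/C, the treated MST as a percentage of the control MST.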

Mus musculus [2] = test: Median survival time of treated mice (T) compared to controls expressed as a percentage (%T/C) at the dose of 1.8 mg/kg (dose administered intraperitoneally on days 1, 5 and 9).; format: functional; conditions: route intraperitoneal; summary of the method: as §1
Mus musculus [3] = test: Median survival time of Compound on C57B1/6 mice which was implanted intraperitoneally with M5076 murine sarcoma cells at the dose of 0.8 mg/kg (dose administered intraperitoneally on days 1, 5 and 9).; format: functional; conditions: route intraperitoneal; summary of the method: as §1
Mus musculus [4] = test: Median survival time of treated mice (T) compared to controls expressed as a percentage (%T/C) at the dose of 0.8 mg/kg (dose administered intraperitoneally on days 1, 5 and 9).; format: functional; conditions: route intraperitoneal; summary of the method: as §1
Mus musculus [5] = test: Median survival time of Compound on C57B1/6 mice which was implanted intraperitoneally with M5076 murine sarcoma cells at the dose of 1.2 mg/kg (dose administered intraperitoneally on days 1, 5 and 9).; format: functional; conditions: route intraperitoneal; summary of the method: as §1
Mus musculus [6] = test: Median survival time of treated mice (T) compared to controls expressed as a percentage (%T/C) at the dose of 1.2 mg/kg (dose administered intraperitoneally on days 1, 5 and 9).; format: functional; conditions: route intraperitoneal; summary of the method: as §1
Mus musculus [7] = test: Median survival time of Compound on C57B1/6 mice which was implanted intraperitoneally with M5076 murine sarcoma cells at the dose of 2.2 mg/kg (dose administered intraperitoneally on days 1, 5 and 9).; format: functional; conditions: route intraperitoneal
Summary of the method: (§2)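 M5076 murine sarcoma, 10^6 cells implanted intraperitoneally into C57Bl/6 mice. Median survival time recorded for treated (T) and control (C) groups. %T/C calculated as the treated median survival relative to the control median survival, times 100.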

Mus musculus [8] = test: Median survival time of Compound on C57B1/6 mice which was implanted intraperitoneally with M5076 murine sarcoma cells at the dose of 3.3 mg/kg (dose administered intraperitoneally on days 1, 5 and 9).; format: functional; conditions: route intraperitoneal; summary of the method: as §2
Mus musculus [9] = test: Median survival time of treated mice (T) compared to controls expressed as a percentage (%T/C) at the dose of 2.2 mg/kg (dose administered intraperitoneally on days 1, 5 and 9).; format: functional; conditions: route intraperitoneal; summary of the method: as §2
Mus musculus [10] = test: Median survival time of treated mice (T) compared to controls expressed as a percentage (%T/C) at the dose of 5.0 mg/kg (dose administered intraperitoneally on days 1, 5 and 9).; format: functional; conditions: route intraperitoneal; summary of the method: as §2
Mus musculus [11] = test: Median survival time of Compound on C57B1/6 mice which was implanted intraperitoneally with M5076 murine sarcoma cells at the dose of 7.5 mg/kg (dose administered intraperitoneally on days 1, 5 and 9).; format: functional; conditions: route intraperitoneal; summary of the method: as §2
Mus musculus [12] = test: Median survival time of Compound on C57B1/6 mice which was implanted intraperitoneally with M5076 murine sarcoma cells at the dose of 5.0 mg/kg (dose administered intraperitoneally on days 1, 5 and 9).; format: functional; conditions: route intraperitoneal; summary of the method: as §2
Mus musculus [13] = test: Median survival time of treated mice (T) compared to controls expressed as a percentage (%T/C) at the dose of 7.5 mg/kg (dose administered intraperitoneally on days 1, 5 and 9).; format: functional; conditions: route intraperitoneal; summary of the method: as §2
Mus musculus [14] = test: Median survival time of treated mice (T) compared to controls expressed as a percentage (%T/C) at the dose of 3.3 mg/kg (dose administered intraperitoneally on days 1, 5 and 9).; format: functional; conditions: route intraperitoneal; summary of the method: as §2

## O=C1c2cccc3cc4c([N+](=O)[O-])cccc4c(c23)C(=O)N1CCNCCNCCN1C(=O)c2cccc3cc4c([N+](=O)[O-])cccc4c(c23)C1=O
HT-29
  pIC50: 7.02

## O=C1c2cccc3cc4ccccc4c(c23)C(=O)N1CCN1CCCN(CCN2C(=O)c3cccc4cc5ccccc5c(c34)C2=O)C1
HT-29
  pIC50: 8.70

## O=C1c2cccc3cc4c([N+](=O)[O-])cccc4c(c23)C(=O)N1CCNCCCNCCN1C(=O)c2cccc3cc4c([N+](=O)[O-])cccc4c(c23)C1=O
HT-29
  pIC50: 7.46

## O=C1c2cccc3cc4ccccc4c(c23)C(=O)N1CCCNCCNCCCN1C(=O)c2cccc3cc4ccccc4c(c23)C1=O
HT-29
  pIC50: 7.02

## CN(CCN(C)CCN1C(=O)c2cccc3cc4ccccc4c(c23)C1=O)CCN1C(=O)c2cccc3cc4ccccc4c(c23)C1=O
HT-29
  pIC50: 7.12

## O=C1c2cccc3cc4ccccc4c(c23)C(=O)N1CCNCCN1C(=O)c2cccc3cc4ccccc4c(c23)C1=O
HT-29
  pIC50: 7.52

## O=C1c2cccc3cc4ccccc4c(c23)C(=O)N1CCCNCCCNCCCN1C(=O)c2cccc3cc4ccccc4c(c23)C1=O
HT-29
  pIC50: 7.05

## O=C1c2cccc3cc4ccccc4c(c23)C(=O)N1CCNCCCCCNCCN1C(=O)c2cccc3cc4ccccc4c(c23)C1=O
HT-29
  pIC50: 8.05

## O=C1c2cccc3cc4ccccc4c(c23)C(=O)N1CCNCCNCCN1C(=O)c2cccc3cc4ccccc4c(c23)C1=O
HT-29
  pIC50: 8.05

## O=C1c2cccc3cc4ccccc4c(c23)C(=O)N1CCCNCCN1C(=O)c2cccc3cc4ccccc4c(c23)C1=O
HT-29
  pIC50: 5.70

## O=C1c2cccc3cc4ccccc4c(c23)C(=O)N1CCCNCCCCNCCCN1C(=O)c2cccc3cc4ccccc4c(c23)C1=O
HT-29
  pIC50: 6.70

## CN(CCCN1C(=O)c2cccc3cc4ccccc4c(c23)C1=O)CCCN1C(=O)c2cccc3cc4ccccc4c(c23)C1=O
HT-29
  pIC50: 7.72

## O=C1c2cccc3cc4ccccc4c(c23)C(=O)N1CCNCCCNCCN1C(=O)c2cccc3cc4ccccc4c(c23)C1=O
Mus musculus [1]
  MST: 31.2 days
Mus musculus [2]
  T/C: 143%
Mus musculus [3]
  MST: 31.5 days
HT-29
  pIC50: 8.40
Mus musculus [4]
  T/C: 143%
Mus musculus [5]
  MST: 34 days
Mus musculus [6]
  T/C: 155%

## O=C1c2cccc3cc4ccccc4c(c23)C(=O)N1CCCNCCCN1C(=O)c2cccc3cc4ccccc4c(c23)C1=O
HT-29
  pIC50: 7.70

## O=C1c2cccc3cc4ccccc4c(c23)C(=O)N1CCCCNCCCN1C(=O)c2cccc3cc4ccccc4c(c23)C1=O
HT-29
  pIC50: 7.15

## O=C1c2cccc3cc4ccccc4c(c23)C(=O)N1CCNCCCCNCCN1C(=O)c2cccc3cc4ccccc4c(c23)C1=O
HT-29
  pIC50: 7.39

## CN(C)CCN1C(=O)c2cccc3cc(N)cc(c23)C1=O [AMONAFIDE]
HT-29
  pIC50: 5.52

## CN(C)CCN1C(=O)c2cccc3cc4ccccc4c(c23)C1=O [AZONAFIDE]
HT-29
  pIC50: 6.85

## O=C1c2cccc3cccc(c23)C(=O)N1CCNCCCNCCN1C(=O)c2cccc3cccc(c23)C1=O [ELINAFIDE]
Mus musculus [7]
  MST: 21.5 days
Mus musculus [8]
  MST: 21.5 days
Mus musculus [9]
  T/C: 91%
Mus musculus [10]
  T/C: 102%
Mus musculus [11]
  MST: 21 days
HT-29
  pIC50: 7.85
Mus musculus [12]
  MST: 24 days
Mus musculus [13]
  T/C: 89%
Mus musculus [14]
  T/C: 91%

## CN(C)CCN1C(=O)c2cccc3cc([N+](=O)[O-])cc(c23)C1=O [MITONAFIDE]
HT-29
  pIC50: 6.22
